CHOP inhibitor: inhibitors of CHOP induction in ER stress response; CHO-K1 CHOP-promoter luciferase, tunicamycin-induced, 15-18 h; inhibition, % at 10 µM; 220,000 compounds, 3.8% hits; AID 2732;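 active means compounds that reduced the stress-induced luciferase reporter signal by more than about 70% of percent inhibition, limit read from the data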
Jurkat NFkB inh: lowers PMA/ionomycin-induced NF-kB signal in Jurkat cells. PMA/ionomycin-induced NF-kB luciferase reporter, luminescence. inhibition, % at 4 µM. 330,000 compounds, 0.53% hits; in the data active means inhibition above about 50%
UPR XBP1 act: activators of adaptive arm of unfolded protein response (XBP1). 330,000 compounds, 0.33% hits. CHO-XBP1 luciferase reporter, IRE1-XBP1 UPR activation, luminescence; percent of tunicamycin response, DMSO as zero. activation, % at 20 µM;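 active means versus positive control, 20 µM dose yields 30% or more activation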
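Signal: luciferase luminescence; Assay system: CHO-XBP1 luciferase reporter cells; Amount: one thousand reporter cells per well; Dosing: 20 µM single concentration, DMSO 1%; Benchmarks: high control tunicamycin 10 µg/mL final, low control DMSO vehicle only; Schedule: 6 h compound exposure at 37 °C, 5% CO2; Evaluation: percent activation relative to tunicamycin reference.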
UPR CHOP act: apoptotic UPR (CHOP) activation | activation, % at 10 µM | 330,000 compounds, 0.34% hits | CHO-CHOP luciferase reporter, luminescence; percent of tunicamycin response over DMSO baseline | AID 449763;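 active means at 10 µM dose, activation of 40% or more, normalized to positive control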
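Assay system: CHO-CHOP cells, stable luciferase reporter of PERK-eIF2a-CHOP signalling / Buffer or medium: F12 plus 10% serum / Compound dosing: one dose, 10 µM in 0.5% DMSO / Times: 6 h compound treatment, 37 °C / Technique: luciferase luminescence / Read-out: % reporter activation, DMSO baseline versus tunicamycin full activation / Benchmarks: tunicamycin and DMSO controls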
697 NFkB inh: lowers PMA/ionomycin-induced NF-kB signal in 697 B cells | 697 B-cell NF-kB luciferase reporter, 16 h | inhibition, % at 4 µM | 330,000 compounds, 0.33% hits | AID 435022; in the data active means inhibition above about 35%
UPR CHOP confirm: confirmation of apoptotic unfolded protein response (CHOP) activators; AID 463112; CHO-CHOP cells, CHOP-luciferase reporter luminescence; percent of tunicamycin response, DMSO as zero; shares compounds with UPR CHOP act; activation, % at 10 µM; 1,000 compounds, 64% hits; in the data active means activation above about 33%
Each line names hits and unclear results; the compound was inactive in the other large screens (follow-up assays come after a bar, where shown). This excerpt belongs to a sample that is enriched for hits.

Cc1cnnn1-c1ccc(C(=O)CCl)cc1	CHOP inhibitor 92, UPR CHOP act 132 | UPR CHOP confirm inactive
CCCN1CCN(CCCNC(=O)c2ccc(NC(=O)C3=C(C)OCCS3)cc2)CC1	none (no result: CHOP inhibitor)
COCCNC(=O)Nc1ccc2nc(-c3cccs3)c(-c3cccs3)nc2c1	none
CC(C)CCNC(=O)c1ccc2c(SCC(=O)O)c3c(nc2c1)CCCC3	UPR CHOP act 44 | UPR CHOP confirm inactive
C=CCn1nnc2sc3c(c2c1=O)CCC(C)C3 (configuration not stated)	none
O=C(N/N=C/c1ccc(O)c(O)c1)NC12CC3CC(CC(C3)C1)C2	UPR XBP1 act 42, UPR CHOP act 145 (no result: CHOP inhibitor) | UPR CHOP confirm 157
COC(=O)c1c(-c2cc(OC)c(OC)c(OC)c2)c2ccc(OCc3ccccn3)cc2c(=O)n1-c1ccc(N)cc1	none (no result: Jurkat NFkB inh, UPR XBP1 act, UPR CHOP act, 697 NFkB inh)
CCN(CC)c1ccc(/C=C2\SC(=O)N(C(C)C)C2=O)o1	UPR CHOP act 112 | UPR CHOP confirm inactive
O=C1C=C(N2CCOCC2)c2ccccc2C1=O	UPR CHOP act 41 (no result: CHOP inhibitor) | UPR CHOP confirm inactive
CN(C)CCCn1c(N)c(C#N)c2nc3ccccc3nc21	none
CCOc1ccc2c(c1)C(=NNC(=O)c1ccncc1)c1cc(OCC)ccc1-2	UPR CHOP act 50 | UPR CHOP confirm 43
Cc1cc(NC(=O)c2ccccc2F)n(-c2nc3ccccc3[nH]2)n1	none
COc1ccc(C(c2c(C)[nH]n(C(N)=S)c2=O)C(C#N)C#N)cc1 (configuration not stated)	UPR CHOP act 62 | UPR CHOP confirm 56
O=C(CCN1C(=O)/C(=C/c2cccs2)SC1=S)N1CCCCC1	UPR CHOP act 40 (no result: CHOP inhibitor) | UPR CHOP confirm inactive
O=C(NCCc1ccccc1)Nc1cccc(Cl)c1	none
CCOC(=O)Cn1ccc(NC(=O)c2ccc(F)cc2)n1	none (no result: CHOP inhibitor)
Cc1cc(C)cc(N(CC(=O)NC2CCCC2)C(=O)CCC(=O)Nc2cc(C)ccn2)c1	none (no result: CHOP inhibitor)
CCNC(=S)N1CCN(C(=O)C(Cc2ccccc2)NC(C)=O)CC1 (configuration not stated)	UPR CHOP act 52 | UPR CHOP confirm inactive
CC1(C)C(=O)Nc2ccccc2N1C(=O)Cn1ncc(Cl)c(Cl)c1=O	UPR CHOP act 50 | UPR CHOP confirm inactive
CC1(C)CC(=O)C2=C(C1)N=c1s/c(=C/c3ccc(F)c(F)c3)c(=O)n1C2c1ccc(F)cc1 (configuration not stated)	UPR CHOP act 40 | UPR CHOP confirm inactive
O=[N+]([O-])c1ccc2nc(Cl)nc(-c3ccccc3)c2c1	UPR CHOP act 106 (no result: CHOP inhibitor) | UPR CHOP confirm 87
COCCN1C(=O)N[C@@H](c2ccco2)C(C(C)=O)=C1C	none
COc1ccc(/C=C/C(=O)c2ccc(C(=O)/C=C/c3ccc(OC)c(OC)c3)cc2)cc1OC	UPR CHOP act 84 (no result: CHOP inhibitor) | UPR CHOP confirm 138
Cc1[nH]c2c(C)cccc2c1CCNC(=O)c1ccc2c(c1[N+](=O)[O-])C(=O)c1ccccc1C2=O	UPR CHOP act 48 | UPR CHOP confirm 40
COc1cccc2sc(Nc3nnc(-c4cccs4)o3)nc12	UPR CHOP act 55 (no result: CHOP inhibitor) | UPR CHOP confirm 60
O=C(CCN1C(=O)C2C3C=CC(C4CC34)C2C1=O)Oc1cccc2cccnc12 (configuration not stated)	UPR CHOP act 72 | UPR CHOP confirm 60
CCN1C(=O)CSC1=Nc1ccc(C(=O)O)cc1	none (no result: CHOP inhibitor)
Cc1nc(SCC(=O)Nc2ccc(CN3CCCC3)cc2)c2c(C)c(C)sc2n1	none (no result: CHOP inhibitor)
COC1(OC)C=CC(=O)C=C1NC(=O)c1ccccc1OC(C)=O	none (no result: CHOP inhibitor)
O=c1c2[nH]c3ccccc3c2ncn1CCC1=CCCCC1	none
COc1ccc(/C=C/C(=O)c2ccc([N+](=O)[O-])o2)cc1	UPR CHOP act 89 (no result: CHOP inhibitor) | UPR CHOP confirm 99
CCN(CC)c1ccc2c(Cl)c(Br)c(=O)oc2c1	CHOP inhibitor 94, UPR CHOP act 194 | UPR CHOP confirm inactive
CCCc1cc(C(=O)Cc2ccc(C(=O)OCC)o2)c(O)cc1O	none
S=C1SCN(Cc2ccco2)CN1Cc1ccco1	UPR CHOP act 59 | UPR CHOP confirm 47
FC(F)(F)c1cc(CO[C@H]2CCCN[C@H]2c2ccccc2)cc(C(F)(F)F)c1	none (no result: Jurkat NFkB inh, UPR XBP1 act, UPR CHOP act, 697 NFkB inh)
CC(=O)n1cc(C(C[N+](=O)[O-])SCCN)c2ccccc21 (configuration not stated)	UPR CHOP act 138 | UPR CHOP confirm inactive
Cc1ccc(S(=O)(=O)NCC(=O)OCC(=O)NC(=O)NC2CCCC2)cc1	none
Nc1ccccc1SSc1ccccc1N	none
ONC(=Nc1cccc(C(F)(F)F)c1)c1cccnc1	none
COc1ccc2c(c1)CCc1c(C(=O)Nc3cc(C)n(Cc4ccc(Cl)cc4)n3)noc1-2	CHOP inhibitor 93, UPR XBP1 act 142, UPR CHOP act 107 | UPR CHOP confirm 121
CC(=O)c1ccc(NC(=O)COC(=O)c2ccccc2N=Nc2ccc(N(C)C)cc2)cc1	UPR CHOP act 44 | UPR CHOP confirm 55
O=C(c1cc(C2CC2)nc2ccc(Br)cc12)N1N=C(C(F)F)CC1(O)C(F)F (configuration not stated)	none
COc1cccc(CC2(CO)CCCN(Cc3sc(N4CCCC4)nc3Cl)C2)c1 (configuration not stated)	none
CCOC(=O)c1c(C)[nH]c(C(C)=NNC(=O)c2cccs2)c1C	none (no result: CHOP inhibitor)
CCN1CSC(=S)N(Cc2ccccc2)C1	UPR CHOP act 86 (no result: CHOP inhibitor) | UPR CHOP confirm 91
CC(C)COc1ccc(C(=O)N2C(=O)c3ccc(N)cc3C2=O)cc1	none
CCCCCCn1c(CN2CCN(CCO)CC2)nc2c1c(=O)n(C)c(=O)n2C	none
CC(NC(=O)/C(C#N)=C/c1cn[nH]c1-c1ccccc1)c1ccccc1 (configuration not stated)	none
Cc1ccc(C(C[N+](=O)[O-])Sc2ccc(N)cc2)cc1 (configuration not stated)	UPR CHOP act 117 | UPR CHOP confirm inactive
CCOC(=O)c1cnc(-n2nc(C)cc2C)nc1Nc1ccc(N(C)C)cc1	UPR XBP1 act 36, UPR CHOP act 73 | UPR CHOP confirm 35
CCOC(=O)c1c(NC(=O)c2ccco2)n(C2CCCCC2)c2nc3ccccc3nc12	UPR CHOP act 40 | UPR CHOP confirm inactive
CCC(=O)Nc1cccc(-c2cnc3ccccc3n2)c1	none
COc1ccc([C@@H]2[C@@H]3C(=O)N(C(C)(C)C)C(=O)[C@@H]3[C@]3(C)C(=O)N(c4ccc(C(F)(F)F)cc4)C(=O)N23)cc1	none (no result: CHOP inhibitor)
COc1ccc(C2C3=C(CC(C)(C)CC3=O)Oc3ncn(Cc4ccco4)c(=N)c32)cc1 (configuration not stated)	UPR CHOP act 44 | UPR CHOP confirm inactive
COc1cc(/C=C(\C#N)C(=O)NC2CCCCC2C)ccc1OS(=O)(=O)c1ccc(C)cc1 (configuration not stated)	UPR CHOP act 76 | UPR CHOP confirm inactive
CN(C)S(=O)(=O)c1ccc(C(=O)OCC(=O)Nc2sc3c(c2C#N)CCCCC3)cc1	none
Cc1ccc(C)c(C(=O)CSc2nc(C)cc(=O)[nH]2)c1	none (no result: CHOP inhibitor)
